Screening data as filed in PubChem BioAssay.
This is a sample that favours compounds with a hit; in the whole collection about 2.5% have one here.
TRPC6 inhibitor = mouse TRPC6 channel inhibitors, primary screen, cell-based, HEK293, membrane potential dye. Short transient receptor potential channel 6 (Mus musculus), Q61143. AID 2553, 2010. 310,000 tested, 1.1% active. B-score at 10 µM. ACh-evoked depolarization; stronger effect = lower value;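 active = B-score under library mean minus 3 SD, initial fluorescence not abnormally high, positive integrated signal ratio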;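 note: B-score derived from integrated fluorescence ratio over the kinetic read; more negative B-score means stronger inhibition of depolarization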
TRPC4 block = inhibitors of mouse TRPC4 channel, primary screen, Fluo4 calcium, HEK293 TRPC4beta/mu-opioid cells | 300,000 tested, 0.39% active | Short transient receptor potential channel 4 (Mus musculus), Q9QUQ5 | AID 2247, 2010 | B-score at 10 µM | DAMGO-evoked Fluo4 calcium flux; stronger effect = lower value;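 active = B-score over 3 SD under the library average, no early fluorescence shift, positive overall ratio signal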
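test system = HEK293 cells with stable TRPC4beta plus mu-opioid receptor expression | detection = Fluo4 Ca2+ flux fluorescence | read-out = integrated fluorescence ratio relative to baseline, converted to per-well B score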
TRPC4 act = activators of mouse TRPC4 channel, primary screen, Fluo4 calcium, HEK293 TRPC4beta/mu-opioid cells; Short transient receptor potential channel 4 (Mus musculus), Q9QUQ5; Fluo4 calcium fluorescence; stronger effect = higher value; B-score at 10 µM; 310,000 tested, 0.49% active;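 active = B-score above 5 SD of library B-scores, and initial fluorescence ratio not above library mean plus 5 SD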;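 note: positive B-score marks a calcium rise read as TRPC4 activation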
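Technique: kinetic Fluo4 calcium fluorescence; Test system: TRPC4beta and mu-opioid receptor HEK293 stable cells; Measure: B-scored integrated calcium fluorescence ratio; Benchmarks: low control buffer alone, high control maximal DAMGO; Schedule: 45 min room-temperature Fluo4 loading, 110 s read.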
TRPC6 activator = mouse TRPC6 channel activators, primary screen, cell-based, HEK293, membrane potential dye. Short transient receptor potential channel 6 (Mus musculus), Q61143. HEK293-TRPC6 membrane potential dye fluorescence; stronger effect = higher value. B-score at 10 µM. 310,000 tested, 0.13% active. AID 2550, 2010;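 active = B-score of the integrated fluorescence ratio above library mean plus 3 SD, and starting fluorescence ratio within library mean plus 5 SD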;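 note: higher score means more depolarization so channel activation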
TRPC4 potent = positive allosteric modulators of TRPC4, primary screen, cell-based, mouse TRPC4beta, HEK293 mu-opioid, Fluo-4 calcium; AID 2227, 2009; B-score at 10 µM; 310,000 tested, 0.42% active; DAMGO EC20, Fluo-4 Ca2+ flux; stronger effect = higher value; Short transient receptor potential channel 4 (Mus musculus), Q9QUQ5;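 active = B-score of calcium response area above 5 SD of library B-scores, with initial fluorescence ratio within 5 SD of library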;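 note: B-score of integrated fluorescence ratio over time as area under calcium response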
Pemphigus Ab inh = inhibitors of pemphigus antibody binding to DSG3, primary screen, biochemical, bead-based, flow cytometry, scFv-GFP | binding (percent of control), % at 10 µM | Desmoglein-3 (Homo sapiens), P32926 | 310,000 tested, 0.48% active | DSG3-coupled beads, scFv-anti-DSG3-GFP binding; stronger effect = lower value;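 active = binding more than 3 SD below its plate's average and above zero; inconclusive = below that plate limit but binding exactly zero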;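 note: hits lower antibody fragment binding to DSG3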
* hit, by the source's call; i = inactive; ? = inconclusive; · = not tested or not shown.

SMILES | TRPC6 inhibitor | TRPC4 block | TRPC4 act | TRPC6 activator | TRPC4 potent | Pemphigus Ab inh
CCn1c(=N)n(CC(=O)c2ccc(Br)s2)c2ccccc21 | i | -6* | i | i | i | 85
O=C(CCC(=O)N1CCN(c2ccccc2F)CC1)N1CCN(c2ccccc2)CC1 | i | i | i | i | i | 77*
CCCC(=O)Nc1ccc(Oc2ccc(NC(=O)CCC)cc2)cc1 | i | i | i | i | i | 55*
COc1ccc(CCNC(=O)C2CCCN(c3ncccn3)C2)cc1 (configuration not stated) | i | i | i | i | i | 101
COc1ccccc1OCC(=O)/C=C1/N(C)c2ccccc2C1(C)C | i | i | i | i | i | 126
O=C(O)C1CCCCC1C(=O)NCCc1ccc(F)cc1 (configuration not stated) | i | i | i | i | 10* | 107
CCOc1ccc(NS(=O)(=O)c2ccc(C(=O)N3CCCC(C)C3)cc2)cc1 (configuration not stated) | i | i | 54* | i | i | 98
CC(C)c1ccc(N(CC(=O)NC2CCCCC2)C(=O)CCC(=O)Nc2ccccn2)cc1 | i | i | i | i | i | 62*
O=C(CCS(=O)(=O)c1ccccc1)NC1CCCCC1 | i | i | i | i | i | ·
COc1ccc2c(c1)c1ncn(CCN3CCCC3)c(=O)c1n2C | i | i | i | i | 15* | 102
COc1cccc2[nH]c3c(N4CCN(Cc5ccc6c(c5)OCO6)CC4)ncnc3c12 | -6.7* | i | i | i | i | ·
CN(C)CCOc1cc(Cl)cc(Cl)c1 | i | i | i | i | 26* | 97
CN(C)CCOc1ccc2ccccc2c1 | i | i | i | i | 16* | 100
CCOC(=O)CC(=O)CSc1ccc2nnc(-c3ccc(F)cc3)n2n1 | i | i | i | i | i | 102
COc1ccc(CN2CCN(CC(O)Cn3c4ccccc4c4ccccc43)CC2)cc1 (configuration not stated) | i | i | 79* | i | i | 103
O=C(NC(Cc1ccccc1)C(=O)O)/C(=C/c1ccccc1)NC(=O)c1cccc(Br)c1 (configuration not stated) | i | i | i | i | i | 104
COc1ccc(CCNC(=O)c2cccnc2Cl)cc1OC | i | i | i | i | i | 107
CC1=C(C(=O)NCc2ccccc2)C(c2cc(Br)cc(Br)c2OC(C)C)NC(=O)N1 (configuration not stated) | i | i | i | i | 17* | 103
CC(=O)N1CCN(c2ccccc2NC(=O)c2cccs2)CC1 | i | -6* | i | i | i | 104
O=C(Cn1cnc2c(nnn2Cc2ccccc2)c1=O)c1ccccc1 | i | i | i | i | i | 105
O=C1c2ccccc2C(=O)N1Cc1nn2c(-c3ccc(Cl)cc3)nnc2s1 | i | i | i | i | i | 59*
O=C(CCOc1ccccc1)NNC(=O)c1ccccc1 | · | · | · | · | · | 93
O=c1c(Cl)c(NCc2ccccc2)cnn1C12CC3CC(CC(C3)C1)C2 | i | i | i | i | i | 93
C=CCc1cc(Cl)ccc1OCCCNCCO | i | i | i | i | 14* | 95
COCCn1c(SCc2nc3ccccc3c(=O)[nH]2)nc2ccccc2c1=O | i | i | i | i | i | 96
SMILES | TRPC6 inhibitor | TRPC4 block | TRPC4 act | TRPC6 activator | TRPC4 potent | Pemphigus Ab inh
Cc1cc(-c2nn(-c3ccccc3F)cc2CNCCc2cnc[nH]2)c(C)s1 | i | i | 125* | i | i | 105
CC(C)Cc1ccc(CN2CCCC(NC(=O)CCn3cnnn3)C2)cc1 (configuration not stated) | i | i | 104* | i | i | ·
Cc1cc(C)n(S(=O)(=O)c2ccc(F)cc2)n1 | i | i | i | i | i | 135
CCC(O)CNC(=O)CCc1nnc(C2(c3ccc(Cl)cc3)CCC2)o1 (configuration not stated) | i | i | i | i | i | 104
O=C(NCc1ccncc1)/C(=N/O)c1ccccc1 | i | i | i | i | i | 75*
CN(C)CCCN(C(=O)c1ccc(S(=O)(=O)N(C)C)cc1)c1nc2ccc(F)cc2s1 | i | -5* | 49* | i | i | 104
COc1ccc(S(=O)(=O)N2CCOC2CNC(=O)C(=O)NCCN2CCOCC2)cc1C (configuration not stated) | i | i | i | i | i | ·
N#CC(C#N)=C(N)Nc1cccc(Cl)c1 | i | i | i | i | i | 118
Cc1csc(CN(C)C(=O)CC2C(=O)NCCN2Cc2ccc(F)cc2Cl)n1 (configuration not stated) | i | i | i | i | i | 96
CN(CC(=O)Nc1ccc(SC(F)F)cc1)C1CCCCC1 | i | -6* | i | i | i | 109
CCCCn1c(-c2csc(CC)c2)n[nH]c1=S | i | i | i | i | i | ·
CN1CCN(c2nc(-c3cccnc3)nc3scc(-c4ccccc4)c23)CC1 | i | -7* | 64* | i | i | ·
OCCN1CN=C(Nc2nc3ccccc3s2)NC1 | i | i | i | i | i | 103
O=C(Nc1nnc(-c2ccccc2)o1)c1ccc(Cl)cc1 | i | i | 48* | i | i | 106
CN(C)CCSc1nc(-c2ccccc2)nc2c1CCC2 | i | i | i | i | i | 82
CN(C)CCCN(C(=O)CCc1ccccc1)c1nc2ccc(Br)cc2s1 | i | i | i | i | i | 93
Cc1cc(C)nc(NC(=O)Nc2ccc3c(c2)OCO3)c1 | i | i | i | i | i | 81
CN(C)C(=O)c1sccc1Oc1ccc(F)cc1[N+](=O)[O-] | i | i | i | i | i | 95
Cc1ccc(C)c(OCc2nc3ccc(S(=O)(=O)Nc4c(C)n(C)n(-c5ccccc5)c4=O)cc3[nH]2)c1 | i | i | i | i | i | 95
CCCCN(CC)CCCNC(=S)Nc1ccc2nc(N3CCN(CC)CC3)cc(C)c2c1 | i | i | 71* | i | i | 97
CCOC(=O)c1c(C)[nH]c(C(=O)OCC(=O)Nc2ccccc2)c1C | · | · | · | · | · | 98
